Consider three molecules from ChEMBL document CHEMBL4390662, “Design, synthesis and biological evaluation of novel α-acyloxy carboxamides via Passerini reaction as caspase 3/7 activators” (Eur J Med Chem, 2019).

Converted amounts (≈) assume the structure as drawn. The source made the active and inactive calls.

A word on the IC50: it is the concentration that inhibits the measured activity by half. In general, MIC refers to the smallest concentration in the dilution series that meets the test's criterion for growth inhibition.

Data set [1] concerns HepG2. Kind of data set: Cytotoxicity against human HepG2 cells assessed as cell growth inhibition incubated for 72 hrs by MTT assay. In kind it is functional, cell-based. The following applies: HepG2, 72 h. The essentials:
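Cells grown in RPMI-1640 with 10% FBS and seeded at 5×10^3 per well. After 24 h, serial concentrations given for 72 h at 37°C, 5% CO2. Then 5 mg/mL MTT stock added for 3 h, formazan dissolved in DMSO, A570 read. IC50 calculated from the curves.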
Background: Formazan colour is commonly taken as a measure of viable cells.

In data set [2] the test system is HepG2. Kind of data set: Induction of apoptosis in human HepG2 cells assessed as total apoptotic cells at IC50 incubated for 72 hrs by annexin V/propidium iodide staining based flow cytometry (reference value: 0.169 +/- 0.02%). In kind it is functional. For orientation: A flow cytometer gives signals particle by particle.
In data set [3] the test system is MCF7. Briefly: Induction of apoptosis in human MCF7 cells assessed as early apoptotic cells level at IC50 incubated for 72 hrs by annexin V/propidium iodide staining based flow cytometry (reference value: 0.01%). In kind it is functional.
The test system of data set [4] is NFS-60. Briefly: Induction of apoptosis in mouse NFS60 cells assessed as early apoptotic cells level at IC50 incubated for 72 hrs by annexin V/propidium iodide staining based flow cytometry (reference value: 0.46%). In kind it is functional.
For data set [5], the system named is HepG2. Kind of data set: Induction of apoptosis in human HepG2 cells assessed as induction of cell shape loss by phase contrast inverted fluorescence microscopy. In kind it is functional, cell-based.
In data set [6] the test system is MCF7. Kind of data set: Induction of caspase-independent apoptosis in human MCF7 cells assessed as AIF1 release level using tetramethylbenzidine as substrate incubated for 1 hr by ELISA (reference value: 2.28 +/- 0.06 ng/ml). In kind it is functional. The essentials:
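Extracts of untreated and treated cells added to anti-AIF1-coated wells. Incubated 1 h with HRP-conjugated antibody, washed, then TMB substrate added. Reaction stopped after 10 min and read at 450 nm. AIF1 reported in ng/mL, mean ± SEM.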
In general terms: In an ELISA, binding on a coated surface is turned into a signal by an enzyme label.

Data set [7] can be described thus: Selectivity index, ratio of IC50 for human WI38 cells to IC50 for mouse NFS60 cells. The essentials:
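SI calculated as IC50 on normal Wi-38 fibroblasts divided by IC50 on the cancer cell line. Both came from 72 h MTT assays.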

Data set [8] deals with MCF7. Briefly: Induction of apoptosis in human MCF7 cells assessed as total apoptotic cells at IC50 incubated for 72 hrs by annexin V/propidium iodide staining based flow cytometry (reference value: 0.48 +/- 0.01%). In kind it is functional.
Data set [9] has as its system WI-38. Briefly: Cytotoxicity against human WI38 cells assessed as cell growth inhibition incubated for 72 hrs by MTT assay. In kind it is cell-based. The following applies: for IC50: Homo sapiens, WI-38, 72 h; for EC100: human, wi-38, 72 h. In a few lines: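 Wi-38 fibroblasts grown in DMEM with 10% FBS and seeded at 5×10^3 per well. Attachment 24 h, then serial concentrations for 72 h at 37°C, 5% CO2. MTT stock (5 mg/mL) added for 3 h at 37°C, DMSO solubilization, absorbance at 570 nm. IC50 estimated.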

The subject of data set [10] is Pseudomonas aeruginosa. Briefly: Antimicrobial activity against Pseudomonas aeruginosa ATCC 27853 incubated for 24 hrs by agar well diffusion assay. In kind it is functional. In a few lines: (§1)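 Nutrient agar spread with 100 µL inoculum: bacteria at 1×10^8 CFU/mL, fungi at 1×10^6 CFU/mL. 10 mm wells loaded with 100 µL of compound in DMSO (final 1 mg/mL). Bacteria incubated 24 h at 37 °C, fungi 48 h at 28 °C. Inhibition zones measured in mm. Ciprofloxacin and fluconazole standards at 1 mg/mL, DMSO negative control.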

Data set [11] has as its system Escherichia coli. Kind of data set: Antimicrobial activity against Escherichia coli ATCC 25922 incubated for 24 hrs by microdilution assay. In kind it is functional. The following applies: ATCC 25922, 24 h. The essentials: (§2)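 Two-fold serial dilutions of test solutions made in Mueller Hinton broth and inoculated. Incubated at 37°C for 24 h. MIC taken as the lowest concentration with no growth. Ciprofloxacin is the antibacterial reference, fluconazole the antifungal one, and DMSO the blank.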

Data set [12] deals with Candida albicans. Kind of data set: Antimicrobial activity against Candida albicans ATCC 90028 incubated for 48 hrs by agar well diffusion assay. In kind it is functional. The essentials: as §1
Data set [13] relates to Escherichia coli. Briefly: Antimicrobial activity against Escherichia coli ATCC 25922 incubated for 24 hrs by agar well diffusion assay. In kind it is functional. The essentials:
as §1

Data set [14] concerns Candida albicans. Kind of data set: Antimicrobial activity against Candida albicans ATCC 90028 incubated for 24 hrs by microdilution assay. In kind it is functional. The essentials: as §2
In data set [15] the test system is Staphylococcus aureus. Kind of data set: Antimicrobial activity against Staphylococcus aureus ATCC 25923 incubated for 24 hrs by agar well diffusion assay. In kind it is functional. The essentials:
as §1

Data set [16] concerns Enterococcus faecalis. Kind of data set: Antimicrobial activity against Enterococcus faecalis ATCC 29212 incubated for 24 hrs by agar well diffusion assay. In kind it is functional. In a few lines: as §1
Data set [17] concerns Staphylococcus aureus. Briefly: Antimicrobial activity against Staphylococcus aureus ATCC 25923 incubated for 24 hrs by microdilution assay. In kind it is functional. In a few lines:
as §2

In the case of `O=C(OC1(C(=O)Nc2ccc([N+](=O)[O-])cc2)CCCCC1)c1ccc([N+](=O)[O-])cc1`, the IC50 in data set [1] turned out to be 14.1 nM; in [9], 761 nM. Further, the Activity in data set [2] amounted to 41.815%; in data set [3], 1.96%; in data set [4] it was 2.41%; in data set [6] it was 2.34 ng/mL; in data set [8], 44.505%. Also, the result in [5] was Active. For the same molecule, in [7], the “Ratio IC50” value is given as 98.831. The EC100 in data set [9] came out at 0.149 µM.
Regarding `O=C(Cc1ccccc1)OC1(C(=O)Nc2ccc([N+](=O)[O-])cc2)CCCCC1`, the half-maximal inhibitory concentration (IC50) in data set [1] turned out to be 14.2 nM; in data set [9], 43.9 nM. For the same molecule, the Activity in data set [2] amounted to 33.485%; in data set [3] it was 7.06%; in data set [4], 5.65%; in [6] it was 2.33 ng/mL; in data set [8], 33.98%. Also, the figures for the “diameter of the inhibition zone (DIZ)” value in data set [10] and in [13] were 15 mm and 16 mm, respectively. Further, the MIC in [11] was 2680 µM (≈ 1020 µg/mL). Also, the “diameter of the inhibition zone (DIZ)” value in data set [12], in data set [15] and in data set [16] was “inactive” each time. Further, the MIC result in [14] and in data set [17] was “inactive” throughout. In addition, the result in data set [5] was Active. For the same molecule, in data set [7], the “Ratio IC50” value turned out to be 5.419. The EC100 in [9] was found to be 0.032 µM.
Turning to `O=C(OC1(C(=O)Nc2ccc([N+](=O)[O-])cc2)CCCCC1)C(O)c1ccccc1` (stereo unspecified), the figures for the IC50 in data set [1] and in [9] were 7.7 nM and 84.4 nM, respectively. For the same molecule, the Activity in data set [2] worked out at 48.905%; in data set [3] it was 3.76%; in data set [4] it was 2.12%; in data set [6] it was 2.36 ng/mL; in data set [8], 53.129%. In addition, the “diameter of the inhibition zone (DIZ)” value in data set [10] is 14 mm; in data set [13], 16 mm. Further, the MIC in data set [11] came out at 2570 µM (≈ 1020 µg/mL). Further, the “diameter of the inhibition zone (DIZ)” value in [12], in [15] and in [16] was “inactive” throughout. Also, the MIC result in [14] and in data set [17] was “inactive” each time. Further, the outcome in data set [5] was Active. For the same molecule, in data set [7], the “Ratio IC50” value is recorded as 10.82. The EC100 in [9] stood at 0.0507 µM.
